Results published in PubChem BioAssay AID602194 (The Scripps Research Institute Molecular Screening Center, 2012).
About 140 (5.8%) of roughly 2,400 compounds were called active. These entries were drawn from the full list. Values without a mark were called inactive.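 The calls were made as follows: active = mean activation across replicates exceeds the hit threshold derived in the earlier primary screen (cut at about 18% in these data); inactive = the rest.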

Target: Mu-type opioid receptor (Homo sapiens) + Delta-type opioid receptor (Homo sapiens) (UniProt P35372+P41143)
Sequence (P35372 whole entry, looked up): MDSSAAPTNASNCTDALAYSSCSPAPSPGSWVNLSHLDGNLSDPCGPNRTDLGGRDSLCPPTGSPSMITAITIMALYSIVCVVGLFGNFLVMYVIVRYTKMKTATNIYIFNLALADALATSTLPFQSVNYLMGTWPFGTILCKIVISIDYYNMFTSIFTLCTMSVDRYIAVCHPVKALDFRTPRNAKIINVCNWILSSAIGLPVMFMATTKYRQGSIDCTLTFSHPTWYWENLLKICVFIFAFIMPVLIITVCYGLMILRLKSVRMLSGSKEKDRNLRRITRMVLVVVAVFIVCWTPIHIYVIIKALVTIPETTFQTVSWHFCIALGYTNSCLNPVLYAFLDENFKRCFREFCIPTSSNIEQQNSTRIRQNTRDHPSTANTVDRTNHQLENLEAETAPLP
Sequence (P41143 whole entry, looked up): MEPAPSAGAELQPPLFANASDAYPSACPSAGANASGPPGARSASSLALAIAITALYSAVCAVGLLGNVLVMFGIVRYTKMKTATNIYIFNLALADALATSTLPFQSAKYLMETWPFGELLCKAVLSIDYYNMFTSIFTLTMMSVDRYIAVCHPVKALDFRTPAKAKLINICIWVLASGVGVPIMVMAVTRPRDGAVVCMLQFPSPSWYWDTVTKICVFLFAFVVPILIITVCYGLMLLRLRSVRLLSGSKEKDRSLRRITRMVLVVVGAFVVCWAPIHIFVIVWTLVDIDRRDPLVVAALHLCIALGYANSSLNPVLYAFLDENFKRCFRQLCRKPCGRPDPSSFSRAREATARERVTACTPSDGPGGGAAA
Experiment: OPRM1-OPRD1 heterodimer beta-arrestin recruitment activators – cell-based, luminescence, counter-screen for MC4R biased agonist project (AID 602194);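 also: 100% = deltorphin B at 0.9 µM final and 0% = DMSO alone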
Settings: U2OS PathHunter beta-arrestin, beta-gal luminescence; at 9.2 µM; hits give high values; percent of deltorphin B response, DMSO zero
Summary of the method: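 Material: U2OS Mu-Delta cells coexpressing OPRM1, OPRD1 and beta-arrestin. Schedule: 23 h growth, 3 h compound 37 °C, 1 h detection. Measured by: beta-gal complementation luminescence. Read-out: percent activation, mean of triplicates, scaled between DMSO and Deltorphin B. Control set: Deltorphin B high, DMSO low. Repeats: three replicates.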

In order of falling activation:
1. O=C(NCCc1c[nH]c2ccc(Cl)cc12)c1ccc([N+](=O)[O-])cc1  15.2%
2. CC(=O)Nc1ccc(NC(=O)c2sc3nc4c(c(-c5ccc(C)cc5)c3c2N)CCC4)cc1  14.3%
3. COc1ccc(C(N)c2csc(NC(=O)Nc3cccc(C(F)(F)F)c3)n2)cc1 (stereo unspecified)  13.5%
4. Cc1ccccc1NC(=O)c1ccc(COc2ccc3c(C)cc(=O)oc3c2)cc1  12.7%
5. Cc1ccc(CCC(=O)Nc2ncc(Cc3cc(Cl)ccc3Cl)s2)o1  10.6%
6. COc1cc(/C=C(\C#N)C(=O)Nc2ccc3ccccc3c2)c([N+](=O)[O-])cc1OC  10.3%
7. COc1cccc2sc(N(CCCN(C)C)C(=O)C(c3ccccc3)c3ccccc3)nc12  9.67%
8. O=C(NC(c1ccc(-c2ccccc2)cc1)c1cnccn1)C1CCN(CCOc2ccc(Cl)cc2Cl)CC1 (stereo unspecified)  9.53%
9. O=C(CCCCCN1C(=O)c2cccc3cccc(c23)C1=O)NCc1ccco1  9.12%
10. O=C(NC(=S)Nc1cccc2c(O)cccc12)c1cccc(Br)c1  8.2%
11. CSc1nc2sc3c(c2c(=O)[nH]1)CCc1ccccc1-3  7.74%
12. O=C(OC12CC3CC(CC(C3)C1)C2)c1ccc(NCc2cc(O)ccc2O)cc1  7.74%
13. Cc1ccc(NC(=O)Nc2ccccc2)c(Br)c1  7.33%
14. Cc1ccc(-n2cc3ccc([N+](=O)[O-])cc3n2)cc1  7.27%
15. CC(=O)c1sc(NC(=O)CCCOc2ccccc2C)nc1C  7.21%
16. COc1c(Cl)cc(C(=O)Nc2ccc(Cl)cn2)cc1Cl  7.15%
17. CCn1c(SCC(=O)Nc2cccc(F)c2)nnc1-c1cc2cc(Br)ccc2o1  6.83%
18. Cc1ccc(-c2csc(NC(=O)Cn3[nH]c(=O)c4ccccc4c3=O)n2)cc1  6.76%
19. CCOC(=O)c1[nH]c2c(c1-c1ccccc1)C(=O)CC(c1ccc(Cl)cc1)C2 (stereo unspecified)  6.76%
20. CCN(CC)S(=O)(=O)c1ccc(C)c(NC(=O)COc2ccc(Br)cc2Cl)c1  6.67%
21. Cn1c(=S)sc2ccc3ccccc3c21  6.66%
22. Cc1cccc(NC(=O)Nc2cccc(Oc3c(F)c(F)c(F)c(F)c3F)c2)c1  6.53%
23. O=C(CSc1ccccc1)Nc1nnc(/C=C/c2ccccc2)s1  6.5%
24. O=C(N/N=C/c1ccc(OC(=O)c2ccccc2Cl)cc1)c1ccc(O)cc1  6.45%
25. O=C(COC(=O)c1cccc(Br)c1)Nc1cccc2c1C(=O)c1ccccc1C2=O  6.2%
26. CCCCNc1c(-c2cccc(Sc3ccc(OC)cc3)c2)nc2ccccn12  6.07%
27. O=C1N/C(=C/c2cccn2-c2ccccc2)C(=O)N1c1cccc(Cl)c1  6.05%
28. Brc1ccc(-c2csc(N/N=C/c3cccnc3)n2)cc1  5.84%
29. Cc1ccc([C@H]2C[C@H](O)[C@@H](n3cc(COC(=O)c4ccccc4)nn3)CN2C(=O)C2CCCCC2)cc1  5.71%
30. O=C(Nc1ccc2oc(-c3ccc4ccccc4c3)nc2c1)c1cccs1  5.63%
31. O=C(/C=C/c1c(Cl)cccc1Cl)NCc1ccccc1  5.53%
32. CCN1C[C@@H]2[C@@H]3C(=O)N(Cc4ccccc4)C(=O)[C@@H]3[C@](Cc3ccccc3)(C(=O)OC)N2C1=NC1CCCCC1  5.52%
33. CSc1ccc(/C=N\NC(=O)COc2ccc(Cl)cc2Br)cc1  5.52%
34. Cc1csc(NC(=O)c2ccc(-c3ccc(Cl)cc3Cl)o2)n1  5.41%
35. COCCNc1nc(Nc2ccccc2Cl)c2sc(-c3ccccc3)cc2n1  5.13%
36. NC(N)=Nc1nc(-c2ccccc2)c2cc(Cl)ccc2n1  5.11%
37. COc1ccc(C)c(Cn2c(-c3nonc3N)nc3ccccc32)c1  5.04%
38. CCCCN1CC(C)(C)[C@H](CC(=O)Nc2ccc(Br)cc2)C1=O  4.9%
39. CC(=O)Nc1cc(-c2ccccc2N(C)C)cn2c(-c3ccc(F)c(Cl)c3)cnc12  4.79%
40. CC(C)c1ccc2c(c1)c(SC(C)(C)C)c(CC(C)(C)C(=O)O)n2Cc1ccc(Cl)cc1  4.65%
41. O=C(Nc1sc2c(c1-c1nc3ccccc3[nH]1)CCCC2)C1CC1  4.53%
42. CC(=O)Nc1ccc(-c2csc(NC(=O)Nc3ccccc3)n2)cc1  4.45%
43. O=C(CCCN1C(=O)/C(=C\c2ccco2)SC1=S)Nc1cccc2ccccc12  4.3%
44. COc1ccc(S(=O)(=O)N2CCC(C(=O)OCC(=O)c3ccccc3)CC2)cc1[N+](=O)[O-]  4.26%
45. COc1ccccc1-c1cc(NC(C)=O)c2ncc(-c3ccc(F)cc3)n2c1  4.19%
46. CCN1CCN(CCNC(=O)c2ccc(/C=C3/Sc4ccccc4N(Cc4cccc(C)c4)C3=O)cc2)CC1  4.15%
47. COc1ccc(Nc2ncnc3sc(-c4ccccc4)cc23)c(OC)c1  3.93%
48. Cc1cccc(C)c1OC(=O)CSc1nnc(-c2ccccc2)o1  3.88%
49. COc1ccc(Cl)cc1-n1c(C)cc(C(=O)OCC(=O)N2CC(=O)Nc3ccccc32)c1C  3.77%
50. CCOc1ccc(/C=C/C(=O)OCC(=O)c2ccccc2OC)cc1OC  3.55%
51. O=C(Cn1cnc2c(nnn2-c2ccccc2)c1=O)N1CCC(Cc2ccccc2)CC1  3.51%
52. O=C(NC1CCCCCC1)c1cccnc1Sc1ccc(Cl)cc1  3.4%
53. Cc1cc(C)cc(C(=O)OCC(=O)NCCNC(=O)COC(=O)c2cc(C)cc(C)c2)c1  3.35%
54. COc1ccc(S(=O)(=O)N/N=C\c2ccc(OC)c(COc3ccc(C)cc3[N+](=O)[O-])c2)cc1  3.27%
55. COc1ccc(-c2cc(NC=O)c3ncc(-c4ccccc4)n3c2)cc1OC  3.12%
56. CCc1ccc2c(c1)cc(CN(C(=S)Nc1ccccc1Cl)C1CC1)c1nnnn12  2.95%
57. Cc1nn2cc(-c3ccc(Cl)cc3)cnc2c1Br  2.93%
58. COc1ccc(OCC(=O)Nc2ccc(N3CCC(C)CC3)cc2)cc1  2.59%
59. CC(=O)Nc1cc(-c2ccccc2F)cn2c(-c3cccc(C(F)(F)F)c3)cnc12  2.54%
60. CC(=O)c1cccc(-c2cnc3c(NC=O)cc(-c4ccc(N(C)C)cc4)cn23)c1  2.52%
61. COc1ccc(C(=O)c2oc3ccc(Br)cc3c2NC(C)=O)cc1  1.7%

In the case of COc1ccc(CC(N)c2csc(NC(=O)NC(c3ccccc3)c3ccccc3)n2)cc1 (stereo unspecified), the activation is reported as 27.4% (active).
For COc1cccc(CNCCc2c[nH]c3ccccc23)c1OCc1ccccc1F, the activation was 39.6% (active).
In the case of O=C(CCCn1c(SCC(=O)c2ccc(F)cc2)nc2ccccc2c1=O)NCc1ccco1, the activation is reported as 33.1% (active).
For CCCCCCCCCCOC(=O)Cn1c(COc2ccc(C)cc2)[n+](C)c2ccccc21, the activation was 22.4% (active).
With CCCCCCCCCCOC(=O)Cn1c(COc2cccc(OC)c2)[n+](C)c2ccccc21 the activation was 19.9% (active).
